Data on five molecules can be found in ChEMBL document CHEMBL1122584 (1984).

Peptide text beside a SMILES is read from it.

The species named for assay [1] is Rattus norvegicus. Briefly: Potency of glycogenolytic activity was reported by four point assay. The format is functional.
Assay [2] is filed under the species Rattus norvegicus. Description: (§1) Compound was evaluated for its glycogenolytic activity in normal male rats and the plasma glucose level was determined at 1 ug/100 g of body weight. The format is functional, organism-based. The gist of the method:
(§2)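 Groups of five, anesthetized with sodium pentobarbital (6–7 mg/100 g), given peptide in saline s.c. (0.5 mL) 30 min later. Jugular blood was drawn at 15 min into EDTA, and plasma glucose was measured by glucose oxidase. Mean ± SD, n = 5.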

Assay [3] is filed under the species Rattus norvegicus. Description: Compound was evaluated for its glycogenolytic activity in normal male rats and the plasma glucose level was determined at 2 ug/100 g of body weight. The format is functional, organism-based. In outline:
as §2

The species entered for assay [4] is Rattus norvegicus. Description: Compound was evaluated for its glycogenolytic activity in normal male rats and the plasma glucose level was determined at 4 ug/100 g of body weight. In kind it is functional, organism-based. The gist of the method:
(§3)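 Male Charles River CD rats (175–350 g), fed and kept at 24 ± 2 °C under a 0500–1900 h light cycle for at least 1 week. Groups of five, anesthetized with sodium pentobarbital (6–7 mg/100 g), given peptide in saline s.c. (0.5 mL) 30 min later. Jugular blood was drawn at 15 min into EDTA, and plasma glucose was measured by glucose oxidase. Mean ± SD, n = 5.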

For assay [5], the species on record is Rattus norvegicus. Briefly: Compound was evaluated for its glycogenolytic activity in normal male rats and the plasma glucose level was determined at 12 ug/100 g of body weight. In kind it is functional, organism-based. In outline:
as §3

For assay [6], the species on record is Rattus norvegicus. Briefly: Compound was evaluated for its glycogenolytic activity in normal male rats and the plasma glucose level was determined at 6 ug/100 g of body weight. In kind it is functional, organism-based. The gist of the method: as §3
Assay [7] is filed under the species Rattus norvegicus. The assay is described as §1. In kind it is functional, organism-based. The gist of the method:
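Male Charles River CD rats (175–350 g), fed, anesthetized with sodium pentobarbital (6–7 mg/100 g), dosed subcutaneously 30 min later with peptide in saline (0.5 mL, gelatin-coated syringes), groups of five. Jugular blood drawn exactly 15 min post-injection into EDTA, and plasma glucose measured by glucose oxidase. Values are mean ± SD, n = 5.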
The source holds these as a separate data set.

For assay [8], the species on record is Rattus norvegicus. Description: Compound was evaluated for its glycogenolytic activity in normal male rats and the plasma glucose level was determined at 0.5 ug/100 g of body weight. In kind it is functional, organism-based.
The species named for assay [9] is Rattus norvegicus. Description: potency of glycogenolytic activity was reported by four point assay. The format is functional, organism-based.

Regarding `CSCC[C@H](NC(=O)[C@H](CC(C)C)NC(=O)[C@H](Cc1c[nH]c2ccccc12)NC(=O)[C@H](CCC(N)=O)NC(=O)[C@@H](NC(=O)[C@H](Cc1ccccc1)NC(=O)[C@H](CC(=O)O)NC(=O)[C@H](CCC(N)=O)NC(=O)[C@H](C)NC(=O)[C@H](CCCN=C(N)N)NC(=O)[C@H](CCCN=C(N)N)NC(=O)[C@H](CO)NC(=O)[C@H](CC(=O)O)NC(=O)[C@H](CC(C)C)NC(=O)[C@H](Cc1ccc(O)cc1)NC(=O)[C@H](CCCN=C(N)N)NC(=O)[C@H](CO)NC(=O)[C@H](Cc1ccc(O)cc1)NC(=O)[C@H](CC(=O)O)NC(=O)[C@H](CO)NC(=O)[C@@H](NC(=O)[C@H](Cc1ccccc1)NC(=O)[C@@H](NC(=O)[C@@H](C)NC(=O)[C@H](CCC(N)=O)NC(=O)[C@H](CO)NC(=O)[C@@H](N)Cc1c[nH]cn1)[C@@H](C)O)[C@@H](C)O)C(C)C)C(=O)N[C@@H](CC(N)=O)C(=O)N[C@H](C(=O)O)[C@@H](C)O`, the Potency in the assay filed under Rattus norvegicus [1] is 44%. The Plasma glucose was 174 mg 100ml-1 in the assay listed under Rattus norvegicus [2] and 198 mg 100ml-1 in the assay filed under Rattus norvegicus [3].
The molecule `CSCC[C@H](NC(=O)[C@H](CC(C)C)NC(=O)[C@H](Cc1c[nH]c2ccccc12)NC(=O)[C@H](CCC(N)=O)NC(=O)[C@@H](NC(=O)[C@H](Cc1ccccc1)NC(=O)[C@H](CC(=O)O)NC(=O)[C@H](CCC(N)=O)NC(=O)[C@H](C)NC(=O)[C@H](CCCN=C(N)N)NC(=O)[C@H](CCCN=C(N)N)NC(=O)[C@H](CO)NC(=O)[C@H](CC(=O)O)NC(=O)[C@H](CC(C)C)NC(=O)[C@H](Cc1ccc(O)cc1)NC(=O)[C@H](CCCN=C(N)N)NC(=O)[C@H](CO)NC(=O)[C@H](Cc1ccc(O)cc1)NC(=O)[C@H](CC(=O)O)NC(=O)[C@H](CO)NC(=O)[C@@H](NC(=O)[C@H](Cc1ccccc1)NC(=O)[C@@H](NC(=O)[C@@H](C)NC(=O)[C@H](CCC(N)=O)NC(=O)[C@H](CO)NC(=O)[C@H](N)Cc1ccc(Cl)cc1)[C@@H](C)O)[C@@H](C)O)C(C)C)C(=O)N[C@@H](CC(N)=O)C(=O)N[C@H](C(=O)O)[C@@H](C)O` gave a Potency in the assay listed under Rattus norvegicus [1] of 9%. Further, the Plasma glucose in the assay filed under Rattus norvegicus [4] is 176 mg 100ml-1; in the assay listed under Rattus norvegicus [3], 158 mg 100ml-1.
Molecule `CSCC[C@H](NC(=O)[C@H](CC(C)C)NC(=O)[C@H](Cc1c[nH]c2ccccc12)NC(=O)[C@H](CCC(N)=O)NC(=O)[C@@H](NC(=O)[C@H](Cc1ccccc1)NC(=O)[C@H](CC(=O)O)NC(=O)[C@H](CCC(N)=O)NC(=O)[C@H](C)NC(=O)[C@H](CCCN=C(N)N)NC(=O)[C@H](CCCN=C(N)N)NC(=O)[C@H](CO)NC(=O)[C@H](CC(=O)O)NC(=O)[C@H](CC(C)C)NC(=O)[C@H](Cc1ccc(O)cc1)NC(=O)[C@H](CCCN=C(N)N)NC(=O)[C@H](CO)NC(=O)[C@H](Cc1ccc(O)cc1)NC(=O)[C@H](CC(=O)O)NC(=O)[C@H](CO)NC(=O)[C@@H](NC(=O)[C@H](Cc1ccccc1)NC(=O)[C@@H](NC(=O)CNC(=O)[C@H](CCC(N)=O)NC(=O)[C@H](CO)NC(=O)[C@@H](N)Cc1ccccc1)[C@@H](C)O)[C@@H](C)O)C(C)C)C(=O)N[C@@H](CC(N)=O)C(=O)N[C@H](C(=O)O)[C@@H](C)O` (H-FSQGTFTSDYSRYLDSRRAQDFVQWLMNT-OH) came in with a Potency in the assay filed under Rattus norvegicus [1] of 31%. Further, the Plasma glucose was determined as 161 mg 100ml-1 in the assay listed under Rattus norvegicus [2] and 183 mg 100ml-1 in the assay filed under Rattus norvegicus [3].
As for `CSCC[C@H](NC(=O)[C@H](CC(C)C)NC(=O)[C@H](Cc1c[nH]c2ccccc12)NC(=O)[C@H](CCC(N)=O)NC(=O)[C@@H](NC(=O)[C@H](Cc1ccccc1)NC(=O)[C@H](CC(=O)O)NC(=O)[C@H](CCC(N)=O)NC(=O)[C@H](C)NC(=O)[C@H](CCCN=C(N)N)NC(=O)[C@H](CCCN=C(N)N)NC(=O)[C@H](CO)NC(=O)[C@H](CC(=O)O)NC(=O)[C@H](CC(C)C)NC(=O)[C@H](Cc1ccc(O)cc1)NC(=O)[C@H](CCCN=C(N)N)NC(=O)[C@H](CO)NC(=O)[C@H](Cc1ccc(O)cc1)NC(=O)[C@H](CC(=O)O)NC(=O)[C@H](CO)NC(=O)[C@@H](NC(=O)[C@H](Cc1ccccc1)NC(=O)[C@@H](NC(=O)CNC(=O)[C@H](CCC(N)=O)NC(=O)[C@@H](N)CO)[C@@H](C)O)[C@@H](C)O)C(C)C)C(=O)N[C@@H](CC(N)=O)C(=O)N[C@H](C(=O)O)[C@@H](C)O` (H-SQGTFTSDYSRYLDSRRAQDFVQWLMNT-OH), the Plasma glucose in the assay filed under Rattus norvegicus [5] turned out to be 186 mg 100ml-1; in the assay listed under Rattus norvegicus [6] it was 165 mg 100ml-1. For the same molecule, in the assay filed under Rattus norvegicus [1], the Potency was 4%.
On to GLUCAGON, for which the Plasma glucose in the assay filed under Rattus norvegicus [7] is 213 mg 100ml-1 [middle of 5 runs]; in the assay filed under Rattus norvegicus [8] it was 186 mg 100ml-1 [middle of 4 runs]. In addition, the Potency in the assay listed under Rattus norvegicus [1] and in the assay filed under Rattus norvegicus [9] was 100% throughout.
